One data set deals with PB1(5) bromodomain (Homo sapiens, UniProt Q86U86). Nature of the data set: DSF thermal shift, PB1. The class given is binding. The conditions noted are these: fragment screen against PB1(5); confirmed by ITC. A general note: Isothermal titration calorimetry measures the heat released or taken up as one component is titrated into another.
A further data set concerns the target SMARCA4 (Homo sapiens, UniProt P51532). Nature of the data set: SMARCA4 FRAP assay. It is filed as cell-based. The gist of the method:
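Run like the SMARCA2 FRAP: U2OS cells treated with the HDAC inhibitor SAHA to induce hyperacetylation, transfected with a GFP-tagged bromodomain construct, and exposed to test compound. Chromatin displacement is read as the fluorescence recovery half-time after photobleaching.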

A short description of data set [1]: Chemical stability in cell media. The class given is physicochemical. The note with it: after one week in cell media at 37°C.
The subject of data set [2] is C3H10T1/2 mesenchymal cells. The experiment in a line: Adipocyte differentiation. The class given is cell-based. The note with it: 20 μM.
Data set [3] deals with clear cell renal cell carcinoma cell lines (786-O and Rcc4). The experiment in a line: ccRCC cell line proliferation. It is filed as cell-based. The conditions noted are these: 786-O (wild type PB1) and Rcc4 (PB1 downregulation).
The subject of data set [4] is C2C12 and C3H10T1/2 cells. The experiment in a line: MTT cell viability assay. The class given is cell-based. The conditions noted are these: up to 50 μM dose, 72 hours. (Tetrazolium assays rely on reduction of a dye to a coloured formazan, in cell work by metabolically active cells.)
Data set [5] concerns non-family VIII bromodomains. Nature of the data set: BROMOscan profiling from DiscoveRx. It is filed as binding.
The subject of data set [6] is non-family VIII bromodomains. The experiment in a line: Tm shift panel of 40 bromodomain proteins. The class given is binding.
The next data set addresses GFP-SMARCA2 in U2OS (Homo sapiens, UniProt P51531). The experiment in a line: SMARCA2 FRAP assay. The conditions noted are these: U2OS treated with SAHA. It is filed as cell-based.
For another data set, the system named is Family VIII bromodomains. The experiment in a line: Isothermal Titration Calorimetry, Family VIII bromodomains. The class given is binding.
The target of a further data set is GFP-PB1 (Homo sapiens, UniProt Q86U86). The experiment in a line: PB1 FRAP assay. The class given is cell-based. The note with it: SAHA treated. The gist of the method: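 GFP-tagged PB1 (wild type or N263A / N707F acetyl-lysine-site mutants) expressed by transfection in cells pretreated with SAHA (2.5 μM) to hyperacetylate chromatin. Test compound given at several doses. Read-out is the half-time (t½) of fluorescence recovery after photobleaching, averaged from individual recovery curves of at least 20 cells per group with SEM. p-values are relative to wild type with SAHA.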
GFP-PB1, sequence (Q86U86 whole entry): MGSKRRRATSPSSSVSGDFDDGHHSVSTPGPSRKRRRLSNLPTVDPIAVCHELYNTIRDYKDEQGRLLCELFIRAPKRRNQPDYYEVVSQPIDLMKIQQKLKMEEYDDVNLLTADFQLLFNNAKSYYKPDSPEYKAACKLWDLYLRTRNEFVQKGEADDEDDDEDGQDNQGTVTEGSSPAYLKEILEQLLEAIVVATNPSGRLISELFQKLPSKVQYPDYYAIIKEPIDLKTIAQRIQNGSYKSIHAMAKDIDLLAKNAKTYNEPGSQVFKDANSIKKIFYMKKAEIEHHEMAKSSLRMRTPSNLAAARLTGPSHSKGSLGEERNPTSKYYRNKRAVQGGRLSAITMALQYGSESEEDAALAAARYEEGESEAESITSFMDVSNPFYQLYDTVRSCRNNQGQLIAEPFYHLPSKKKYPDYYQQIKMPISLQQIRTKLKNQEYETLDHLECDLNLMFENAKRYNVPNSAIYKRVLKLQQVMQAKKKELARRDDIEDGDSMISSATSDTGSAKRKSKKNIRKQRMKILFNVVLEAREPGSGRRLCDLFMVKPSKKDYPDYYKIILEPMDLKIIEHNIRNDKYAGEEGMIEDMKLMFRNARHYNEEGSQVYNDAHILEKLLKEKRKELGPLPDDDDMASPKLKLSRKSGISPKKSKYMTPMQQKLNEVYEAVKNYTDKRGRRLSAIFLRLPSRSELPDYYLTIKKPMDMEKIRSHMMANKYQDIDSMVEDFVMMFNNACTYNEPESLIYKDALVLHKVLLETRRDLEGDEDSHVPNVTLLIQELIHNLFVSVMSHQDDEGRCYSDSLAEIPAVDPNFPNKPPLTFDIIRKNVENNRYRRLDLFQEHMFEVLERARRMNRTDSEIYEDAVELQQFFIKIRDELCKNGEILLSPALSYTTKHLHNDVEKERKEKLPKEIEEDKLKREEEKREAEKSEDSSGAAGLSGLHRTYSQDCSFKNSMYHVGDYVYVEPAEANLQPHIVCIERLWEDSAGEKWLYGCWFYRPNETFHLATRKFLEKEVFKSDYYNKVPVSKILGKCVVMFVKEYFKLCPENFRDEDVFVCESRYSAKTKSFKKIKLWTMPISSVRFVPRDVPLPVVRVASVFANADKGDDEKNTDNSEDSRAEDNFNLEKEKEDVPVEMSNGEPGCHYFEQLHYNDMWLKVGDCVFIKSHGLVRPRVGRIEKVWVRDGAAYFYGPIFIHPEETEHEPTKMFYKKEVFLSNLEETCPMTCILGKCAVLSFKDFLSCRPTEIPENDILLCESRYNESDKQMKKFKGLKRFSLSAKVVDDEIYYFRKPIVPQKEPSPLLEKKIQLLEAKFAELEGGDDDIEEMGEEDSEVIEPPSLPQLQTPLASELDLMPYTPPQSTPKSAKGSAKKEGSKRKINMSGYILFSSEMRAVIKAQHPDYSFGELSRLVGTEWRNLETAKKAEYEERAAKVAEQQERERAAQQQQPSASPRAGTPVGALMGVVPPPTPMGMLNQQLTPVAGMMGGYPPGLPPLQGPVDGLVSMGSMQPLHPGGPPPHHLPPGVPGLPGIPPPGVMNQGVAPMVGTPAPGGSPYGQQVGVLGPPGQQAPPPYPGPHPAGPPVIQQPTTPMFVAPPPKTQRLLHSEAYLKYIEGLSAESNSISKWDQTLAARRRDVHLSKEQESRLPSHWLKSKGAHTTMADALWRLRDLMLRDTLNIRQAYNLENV

SMARCA4, sequence (P51532 whole entry): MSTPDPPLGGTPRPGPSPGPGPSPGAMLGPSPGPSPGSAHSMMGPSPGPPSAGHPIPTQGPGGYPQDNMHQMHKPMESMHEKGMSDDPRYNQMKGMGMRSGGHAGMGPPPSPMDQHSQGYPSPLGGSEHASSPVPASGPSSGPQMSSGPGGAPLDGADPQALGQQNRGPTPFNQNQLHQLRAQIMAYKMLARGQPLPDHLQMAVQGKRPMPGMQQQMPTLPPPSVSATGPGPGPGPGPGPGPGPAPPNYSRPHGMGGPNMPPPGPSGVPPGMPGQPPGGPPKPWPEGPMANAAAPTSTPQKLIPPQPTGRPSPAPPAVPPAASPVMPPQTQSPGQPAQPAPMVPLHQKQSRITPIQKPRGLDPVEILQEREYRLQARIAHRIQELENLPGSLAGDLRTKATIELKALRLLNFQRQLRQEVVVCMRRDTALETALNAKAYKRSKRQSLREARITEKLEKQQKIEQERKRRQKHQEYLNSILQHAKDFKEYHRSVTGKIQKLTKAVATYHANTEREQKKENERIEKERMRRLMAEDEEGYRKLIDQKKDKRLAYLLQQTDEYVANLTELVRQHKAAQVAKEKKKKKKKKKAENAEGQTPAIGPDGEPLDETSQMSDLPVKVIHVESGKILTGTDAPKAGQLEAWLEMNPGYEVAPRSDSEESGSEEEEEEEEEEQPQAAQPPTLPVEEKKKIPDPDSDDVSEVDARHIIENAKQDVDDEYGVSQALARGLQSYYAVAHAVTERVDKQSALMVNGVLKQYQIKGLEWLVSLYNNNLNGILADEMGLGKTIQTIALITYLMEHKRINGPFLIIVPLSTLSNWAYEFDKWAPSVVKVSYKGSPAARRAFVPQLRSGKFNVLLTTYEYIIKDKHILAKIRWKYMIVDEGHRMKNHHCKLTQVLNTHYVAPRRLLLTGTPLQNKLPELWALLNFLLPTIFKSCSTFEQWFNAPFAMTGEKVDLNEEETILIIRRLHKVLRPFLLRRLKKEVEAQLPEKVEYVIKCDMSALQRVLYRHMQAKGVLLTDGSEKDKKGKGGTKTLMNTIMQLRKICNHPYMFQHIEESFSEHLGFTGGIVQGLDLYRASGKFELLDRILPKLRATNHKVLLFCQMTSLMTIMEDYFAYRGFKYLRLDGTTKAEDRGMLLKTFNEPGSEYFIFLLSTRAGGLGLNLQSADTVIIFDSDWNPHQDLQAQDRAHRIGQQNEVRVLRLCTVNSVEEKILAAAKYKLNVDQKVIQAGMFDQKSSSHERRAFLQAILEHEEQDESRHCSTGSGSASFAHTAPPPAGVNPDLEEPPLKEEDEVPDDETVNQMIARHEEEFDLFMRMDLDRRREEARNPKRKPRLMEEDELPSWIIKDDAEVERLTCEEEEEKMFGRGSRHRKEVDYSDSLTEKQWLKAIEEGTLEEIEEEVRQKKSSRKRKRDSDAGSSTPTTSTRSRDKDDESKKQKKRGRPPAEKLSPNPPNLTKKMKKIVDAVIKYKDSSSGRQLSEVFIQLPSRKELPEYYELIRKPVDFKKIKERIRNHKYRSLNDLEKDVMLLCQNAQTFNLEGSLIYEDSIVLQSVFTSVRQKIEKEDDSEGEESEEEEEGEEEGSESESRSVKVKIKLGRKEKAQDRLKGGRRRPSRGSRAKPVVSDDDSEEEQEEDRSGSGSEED
GFP-SMARCA2 in U2OS, sequence (P51531 1-1572 isoform P51531-2): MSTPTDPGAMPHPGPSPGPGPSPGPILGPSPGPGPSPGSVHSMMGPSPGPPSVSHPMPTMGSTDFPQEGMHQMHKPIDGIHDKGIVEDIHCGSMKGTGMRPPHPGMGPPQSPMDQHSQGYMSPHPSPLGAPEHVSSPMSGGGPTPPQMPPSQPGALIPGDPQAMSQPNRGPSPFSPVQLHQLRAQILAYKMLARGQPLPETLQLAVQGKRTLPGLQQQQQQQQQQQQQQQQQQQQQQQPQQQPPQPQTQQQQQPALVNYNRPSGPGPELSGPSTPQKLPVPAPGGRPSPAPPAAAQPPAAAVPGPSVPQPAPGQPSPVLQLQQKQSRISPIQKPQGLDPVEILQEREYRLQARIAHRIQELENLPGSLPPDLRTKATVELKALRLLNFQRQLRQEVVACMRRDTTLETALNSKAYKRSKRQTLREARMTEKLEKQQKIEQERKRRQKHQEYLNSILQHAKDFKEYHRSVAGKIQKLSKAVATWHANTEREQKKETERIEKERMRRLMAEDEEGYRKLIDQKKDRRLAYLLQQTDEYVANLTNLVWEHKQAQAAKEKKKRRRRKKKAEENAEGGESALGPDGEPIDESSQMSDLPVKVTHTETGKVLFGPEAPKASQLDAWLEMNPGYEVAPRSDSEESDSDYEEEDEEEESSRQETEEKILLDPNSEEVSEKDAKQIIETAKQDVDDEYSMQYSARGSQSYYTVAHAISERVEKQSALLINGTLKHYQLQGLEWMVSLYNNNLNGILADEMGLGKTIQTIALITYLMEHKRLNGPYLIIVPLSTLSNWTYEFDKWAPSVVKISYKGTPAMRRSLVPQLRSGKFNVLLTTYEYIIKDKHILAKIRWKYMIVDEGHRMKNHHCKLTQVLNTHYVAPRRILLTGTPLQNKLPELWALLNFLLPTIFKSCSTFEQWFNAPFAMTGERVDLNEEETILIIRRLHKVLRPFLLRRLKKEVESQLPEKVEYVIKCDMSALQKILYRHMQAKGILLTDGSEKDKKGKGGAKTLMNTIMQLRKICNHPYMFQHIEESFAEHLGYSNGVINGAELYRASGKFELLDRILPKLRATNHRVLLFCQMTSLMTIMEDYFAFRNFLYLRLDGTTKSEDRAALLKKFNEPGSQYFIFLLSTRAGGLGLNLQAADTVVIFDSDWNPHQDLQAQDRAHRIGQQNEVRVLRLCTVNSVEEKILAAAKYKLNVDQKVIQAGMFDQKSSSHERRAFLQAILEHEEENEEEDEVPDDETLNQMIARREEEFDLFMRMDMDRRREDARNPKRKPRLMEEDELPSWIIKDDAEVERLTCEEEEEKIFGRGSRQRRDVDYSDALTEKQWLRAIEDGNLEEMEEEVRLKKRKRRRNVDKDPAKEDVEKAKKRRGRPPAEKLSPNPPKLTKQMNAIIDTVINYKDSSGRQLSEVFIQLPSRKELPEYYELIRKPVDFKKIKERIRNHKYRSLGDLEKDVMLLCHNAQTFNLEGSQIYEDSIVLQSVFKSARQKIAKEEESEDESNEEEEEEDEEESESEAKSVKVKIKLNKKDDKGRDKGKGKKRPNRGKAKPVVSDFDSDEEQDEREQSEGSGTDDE
PB1(5) bromodomain, sequence (Q86U86 653-763 limits assumed): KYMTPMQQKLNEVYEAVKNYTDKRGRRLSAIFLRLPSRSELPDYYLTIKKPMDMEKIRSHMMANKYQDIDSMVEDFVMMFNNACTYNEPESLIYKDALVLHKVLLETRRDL

On to `O=C(O)c1ccccc1O` [Compound 1, salicylic acid], for which the “fragment screen hit quality (DSF)” value on PB1(5) bromodomain is given as “weak, but highly ligand efficient hit”.
For `O=C(/C=C/N1C[C@H]2C[C@@H]1CN2c1ccccn1)c1ccccc1O` [Compound 16, (E)-1-(2-hydroxyphenyl)-3-((1R,4R)-5-(pyridin-2-yl)-2,5-diazabicyclo[2.2.1]heptan-2-yl)prop-2-en-1-one], the “SMARCA4 in cell target engagement (FRAP)” value at SMARCA4 is “confirmed”. Further, the compound recovered entry in data set [1] was “Greater than 90%”. Further, the inhibition of adipogenesis result in [2] was “Near complete inhibition”. Moreover, the “effect on cell line proliferation” value in data set [3] is given as “did not show any effect”. Further, the “cytotoxic effect (MTT cell viability)” value in data set [4] was “did not have significant cytotoxic effect”.
Consider `O=C(/C=C/N1[C@H]2CC[C@@H]1c1ncnc(NC3CC3)c1C2)c1ccccc1O` [Compound 17], for which the “SMARCA4 in cell target engagement (FRAP)” value at SMARCA4 is listed as “confirmed”. In data set [5], the “selectivity over non-family VIII bromodomains, BROMOscan” value is given as “not active”. For the same compound, in data set [6], the “selectivity over non-family VIII bromodomains, Tm shift panel” value is listed as “not active”. Besides, at GFP-SMARCA2 in U2OS, the “FRAP half-recovery time (t1/2) of GFP-SMARCA2” value was “accelerated FRAP half-recovery time (t1/2) significantly in a dose dependent manner”. In addition, the “effect on cell line proliferation” value in [3] is on record as “did not show any effect”. Also, the “binding to Family VIII bromodomains by ITC” value with Family VIII bromodomains is on record as “potent binder to most of the Family VIII bromodomains”. In addition, the “displacement of GFP-PB1 from chromatin (FRAP)” value at GFP-PB1 (1 μM) is given as “able to displace PB1 from chromatin”.
For `C#CCNc1ccnc(N2C[C@H]3C[C@@H]2CN3/C=C/C(=O)c2cccc(OC)c2O)n1` [Compound 18], the “half-recovery time of GFP-PB1 (FRAP)” value at GFP-PB1 is “no effect”.

The values above are taken from PMC5034155 (Journal of medicinal chemistry, 2016).
